Only some compounds are listed: those with a hit (about 1.7% of all), similar ones and a draw of the others.
PfG6PD inh = PfG6PD enzyme inhibitors, primary screen, biochemical, fluorescence intensity, uHTS. PfGluPho enzyme, NADPH resazurin-diaphorase fluorescence. inhibition, % at 20 µM. hit rate 0.78% among 350,000;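 active means inhibition reaching at least a set limit at 20 µM in the primary screen, cut at about 59% in these data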;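 further: 0% = DMSO wells with substrate and 100% = DMSO wells lacking glucose-6-phosphate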
APJ ag = agonists of human apelin receptor APJ, primary screen, CHO-K1 cells, PathHunter beta-arrestin, luminescence; hit rate 0.11% among 330,000; P35414; activation, % at 20 µM; AID 2520, 2010; 0% DMSO wells, 100% apelin;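 active means activation more than six SD over the plate average, tested at 20 µM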;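 further: 0% = DMSO alone and 100% = apelin-13 at 10 nM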
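Material: CHO-K1 APJ beta-arrestin complementation cell line; Input: cell density 1000 per well; Incubation: compound stimulation 90 min at 25 °C, detection 60 min; Signal: luminescence from split beta-galactosidase complementation, Galacton Star/Emerald II substrate; Controls: DMSO-only wells as negative, 10 nM Apelin-13 as positive control.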
Beta2AR agonist = beta2AR agonists driving receptor internalization, primary screen, cell-based, FAP fluorogen, flow cytometry. hit rate 0.43% among 340,000. Am2.2-beta2AR cells. response, % (test concentration not listed). Beta-2 adrenergic receptor (Homo sapiens), P07550;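 active means response above a set limit, near 3 SD of response in nonfluorescent compounds, cut at about 42% in these data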
APJ antagonist = antagonists of human apelin receptor APJ, primary screen, CHO-K1 cells, beta-arrestin complementation, luminescence; inhibition, % at 20 µM; P35414; hit rate 0.32% among 330,000;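 active means inhibition above about 40% at 20 µM, limit read from the data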;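 further: cells challenged with 10 nM apelin-13 agonist together with compound; plate controls were apelin-13 plus DMSO wells for no effect and DMSO wells lacking apelin-13 for full effect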
CXCR6 inh = CXCR6 receptor inhibitors, primary screen, cell-based, beta-arrestin, luminescence, CHO-K1 PathHunter, 1536-well; C-X-C chemokine receptor type 6 (Homo sapiens), O00574; inhibition, % at 20 µM; hit rate 0.36% among 360,000; AID 602244, 2012; in the data active means inhibition above about 34%, passing the limit was not always enough;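 further: antagonist mode with CXCL16 agonist at 10 nM final; 0% = 10 nM CXCL16 with DMSO and 100% = unstimulated wells without agonist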
Target sequence (O00574 whole entry, looked up): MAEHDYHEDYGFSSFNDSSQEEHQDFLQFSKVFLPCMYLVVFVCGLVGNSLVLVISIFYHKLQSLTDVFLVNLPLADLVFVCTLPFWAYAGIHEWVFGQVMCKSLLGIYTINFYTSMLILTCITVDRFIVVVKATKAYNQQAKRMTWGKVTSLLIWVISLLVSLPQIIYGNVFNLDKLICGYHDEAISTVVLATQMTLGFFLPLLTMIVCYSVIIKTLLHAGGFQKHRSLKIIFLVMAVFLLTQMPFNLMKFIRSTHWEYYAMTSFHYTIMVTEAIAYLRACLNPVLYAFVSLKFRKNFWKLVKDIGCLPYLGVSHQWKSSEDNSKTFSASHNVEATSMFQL
CCR6 antag = CCR6 receptor antagonists, primary screen, cell-based, CHO-K1, luminescence, beta-arrestin, uHTS | C-C chemokine receptor type 6 (Homo sapiens), P51684 | inhibition, % at 20 µM | AID 493098, 2011 | hit rate 0.49% among 340,000 | CHO-K1 CCR6 PathHunter beta-arrestin, CCL20-stimulated;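 active means compounds whose inhibition of the agonist-driven luminescence signal at 20 µM reaches about 50%, limit read from the data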;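 further: cells stimulated with CCL20 at 14 nM final; plate controls were DMSO with CCL20 for no effect and DMSO without agonist for full effect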
B2AR ag CP1 = beta2AR agonists via receptor internalization, confirmation, cell-based, FAP fluorogen, flow cytometry, single point, cherry pick 1 | shares compounds with Beta2AR agonist | Am2.2-beta2AR cells, FAP surface receptor; active compounds read low | percent response (surface receptor), % at 10 µM | hit rate 25% among 1,100 | AID 540358, 2011;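 active means surface receptor percent response at or below 58%, roughly 3 SD from nonfluorescent compounds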
FAP fluor counter = fluorescence artifact in beta-2AR agonist FAP counterscreen. shares compounds with Beta2AR agonist. Am2.2 cells, FAP fluorogen flow cytometry; active compounds read low. calls only at 10 µM. 1,100 tested, under 10 active;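 active means percent response below a set limit in fluorescence channel 1 and below 50% in channel 8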
Numbers without * were called inactive; i = inactive; / = no result given; ! = a repeat was not active.

SMILES | PfG6PD inh | APJ ag | Beta2AR agonist | APJ antagonist | CXCR6 inh | CCR6 antag | B2AR ag CP1 | FAP fluor counter
Cc1cc(Cl)c2oc(C(=O)N3CCN(c4ccncc4)CC3)c(C)c2c1 | 4 | 7 | 65* | -5 | -12 | 10 | 65 | i
O=C(NCCCN1CCN(CCCNC(=O)c2ccc(F)cc2)CC1)c1ccc(F)cc1 | 1 | -5 | -9 | -4 | 6 | 4 | 125 | i
NC(=O)CC(NC(=O)c1cccc(Br)c1)c1ccc(N2CCN(c3ccccn3)CC2)c([N+](=O)[O-])c1 (stereo unspecified) | -5 | 8 | 97* | 7 | 4 | 9 | 14* | i
COC(=O)NC1(C(F)(F)F)C(=O)Nc2c1c(=O)n(C)c(=O)n2C (stereo unspecified) | 2 | 0 | 59* | -8 | 0 | -4 | 106 | i
CCCc1ccc(OCc2nc(-c3ccc(NC(=O)c4cccs4)cc3)no2)cc1 | 10 | 4 | -5 | -11 | -6 | 9 | 75 | i
CCOC(=O)N1CCN(CC(O)COc2ccccc2C(C)C)CC1 (stereo unspecified) | 0 | -4 | -4 | 6 | 9 | 14 | / | /
COc1ccc(Cn2c(SCc3cc(C)ccc3C)nc3cc(OC)c(OC)cc3c2=N)cc1 | 26 | -2 | 43* | 12 | 7 | 4 | 20* | i
Nc1c(Cl)cnn(-c2ccccc2)c1=O | -8 | 1 | -5 | 17 | -2 | -4 | 112 | i
Cc1ccc(-c2nc(NC(=O)c3cc(C(C)(C)C)nn3C)sc2C)cc1Cl | 10 | 5 | 10 | 4 | 1 | 4 | 97 | i
Cc1cc(C)c(S(=O)(=O)N(C)CC(=O)NCCN2CCOCC2)c(C)c1 | -24 | -4 | 8 | 4 | 8 | 11 | / | /
COc1ccc(CCNC(=O)C2CCN(c3nccc(C)n3)CC2)cc1 | -7 | 0 | -3 | -23 | -10 | 0 | / | /
COc1ccc(OCC(=O)Nc2ccc3c(c2)nc(CCN2CCN(C)CC2)n3C)cc1 | -16 | 7 | 52* | -8 | -5 | 10 | 107 | i
O=C(CN1C(=O)NC2(CCc3ccccc32)C1=O)NCCc1ccccc1 (stereo unspecified) | 7 | -2 | -1 | -1 | 9 | 10 | / | /
c1nc(NCCN2CCOCC2)c2sc3nc(N4CCOCC4)c4c(c3c2n1)CCC4 | 5 | / | 46* | / | -9 | 6 | 57* | i
Cc1ccc(NC(=O)Cn2c(C)cc(C)c(C#N)c2=O)c(Cl)c1 | -17 | -1 | -6 | 22 | 14 | 3 | / | /
COc1ccc(C(=O)Nc2sc3c(c2C#N)CCN(C(C)=O)C3)cc1 | 37 | -1 | -1 | 1 | -13 | -7 | / | /
O=C(NCCc1nc(-c2ccccc2Cl)no1)C1CCCCC1 | -9 | 4 | -5 | -10 | -3 | 11 | / | /
O=C(O)c1ccc(/C=C2\SC(=S)N(Nc3ccccc3)C2=O)cc1 | -4 | -4 | 16 | 9 | 0 | 2 | / | /
CCOc1cc(/C=C2\CN(C)C/C(=C\c3ccc(O)c(OCC)c3)C2=O)ccc1O | 19 | -8 | 46* | 27 | 34 | 57* | 73 | i
COc1ccc([C@H]2/C=C\CN(C(=O)c3ccccc3)[C@@H](C)C(=O)N2Cc2ccc(F)cc2)cc1 | 7 | 0 | 3 | 4 | 14 | 6 | 111 | i
C=CCn1c(SCc2ccccc2Cl)nnc1-c1sc2nc(C)cc(C)c2c1N | 13 | 1 | 110* | -2 | 0 | 13 | 17* | i
COc1ccc(CNC(=O)CCCCCNc2nc(=S)[nH]c3ccccc23)cc1 | -7 | 1 | 129* | -2 | -4 | 0 | 26* | i

From PubChem
